Assay results as given in PMC4477344 (Diabetes, 2015).
Where no end group is shown, it is not given here.

How the values were obtained:
Dpp4 = conditions: cited from earlier work
[1] = system: diet-induced obese (DIO) mice; assay: GLP-1; format: in vivo, C57BL/6J male mice; conditions: continuous infusion for up to 16 weeks
In short: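 Mice were started on high-fat diet at 6–10 weeks of age and fed it for 7–22 weeks. At 13–28 weeks of age they were randomized by body weight and given osmotic minipumps delivering vehicle (0.154 mol/L NaCl/0.2% human serum albumin) or test compound at 50–70 nmol/kg/day for […]. Body weight was recorded weekly and food intake twice weekly. Fat and lean mass were measured by DXA at week 15. n = 6 per group.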

Row | Substance | time of cleavage in vivo by Dpp4 to GLP-1(9-36)amide (Dpp4) [min] | adverse effects [1]
1 | GLP-1(7-36)amide | 1 to 2 | –
2 | LVKGR-NH2 [GLP-1(32-36)amide] | – | No adverse effects
